≈ marks a conversion by molar mass, not a printed value. Calls of active or inactive are those of the source. The calls are words filed in the database; no cut-off is given here.
Experiments:
Pseudomonas aeruginosa [1] = assay: Antimicrobial activity against Pseudomonas aeruginosa NCIM 2200 at 500 ug/disk after 24 hrs by disk diffusion method; assay type: functional
Procedure, shortened: (§1)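 Disc diffusion. 100 µl of bacterial suspension at 10⁸ CFU/ml was spread on Mueller–Hinton agar. Discs loaded with test compound dissolved in DMSO were placed on the lawn, with a DMSO-only disc as negative control. Plates were incubated at 37 °C for 24 h, and the inhibition zone diameter was measured.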

Bacillus subtilis [2] = assay: Antimicrobial activity against Bacillus subtilis NCIM 2063 at 1000 ug/disk after 24 hrs by disk diffusion method; assay type: functional; conditions: NCIM 2063, 24 h, read-out: DIZ
Procedure, shortened: (§2)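 Disc diffusion on Mueller–Hinton agar. 100 µl of bacterial suspension at 10⁸ CFU/ml is spread on the plate. Discs carry test compounds at two loadings, dissolved in DMSO; DMSO alone serves as negative control. Ofloxacin disc is the positive reference. Plates are incubated at 37 °C for 24 h, and the inhibition zone diameter is measured.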

Proteus vulgaris [3] = assay: Antimicrobial activity against Proteus vulgaris NCIM 2027 at 1000 ug/disk after 24 hrs by disk diffusion method; assay type: functional; procedure, shortened: as §2
Lipomyces lipofer [4] = assay: Antimicrobial activity against Lipomyces lipofer NCIM 3252 at 1000 ug/disk after 72 hrs by disk diffusion method; assay type: functional
Procedure, shortened: (§3)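 Disc diffusion on Sabouraud's dextrose agar. 100 µl of fungal suspension at 10⁶ CFU/ml is spread on the plate. Discs carry test compounds at two loadings in DMSO; DMSO alone is the negative control. Clotrimazole disc is the positive reference. Plates are incubated at 27 °C for 72 h, and the zone of inhibition diameter is measured.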

Bacillus cereus [5] = assay: Antimicrobial activity against Bacillus cereus NCIM 2155 at 1000 ug/disk after 24 hrs by disk diffusion method; assay type: functional; conditions: NCIM 2155, 24 h, read-out: DIZ; procedure, shortened: as §2
Escherichia coli [6] = assay: Antimicrobial activity against Escherichia coli NCIM 2065 at 1000 ug/disk after 24 hrs by disk diffusion method; assay type: functional; conditions: NCIM 2065, 24 h, read-out: DIZ; procedure, shortened: as §2
Aliivibrio fischeri [7] = assay: Antimicrobial activity against Vibrio fischeri NCIM 2154 at 1000 ug/disk after 24 hrs by disk diffusion method; assay type: functional; procedure, shortened: as §1
Bacillus cereus [8] = assay: Antimicrobial activity against Bacillus cereus NCIM 2155 at 500 ug/disk after 24 hrs by disk diffusion method; assay type: functional; conditions: NCIM 2155, 24 h, read-out: DIZ; procedure, shortened: as §2
Staphylococcus [9] = assay: Antimicrobial activity against Staphylococcus albus NCIM 2178 at 1000 ug/disk after 24 hrs by disk diffusion method; assay type: functional; procedure, shortened: as §1
Escherichia coli [10] = assay: Antimicrobial activity against Escherichia coli NCIM 2065 after 24 hrs by serial dilution method; assay type: functional; conditions: NCIM 2065, 24 h
Procedure, shortened: (§4)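 Broth dilution MIC in nutrient broth, run only for organisms found sensitive in disc diffusion. Compounds are two-fold serially diluted in 1 ml sterile broth per tube, spanning 3.9 to 1000. Inoculated tubes are incubated at 37 °C for 24 h.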

Bacillus cereus [11] = assay: Antimicrobial activity against Bacillus cereus NCIM 2155 after 24 hrs by serial dilution method; assay type: functional; conditions: NCIM 2155, 24 h; procedure, shortened: as §4
Klebsiella aerogenes [12] = assay: Antimicrobial activity against Klebsiella aerogenes NCIM 2239 at 500 ug/disk after 24 hrs by disk diffusion method; assay type: functional; procedure, shortened: as §2
[13] = system: Rhodococcus corynebacterioides; assay: Antimicrobial activity against Corynebacterium rubrum NCIM 2252 at 500 ug/disk after 24 hrs by disk diffusion method; assay type: functional; conditions: Rhodococcoides corynebacterioides; procedure, shortened: as §2
Rhodotorula mucilaginosa [14] = assay: Antimicrobial activity against Rhodotorula rubra NCIM 3174 at 1000 ug/disk after 72 hrs by disk diffusion method; assay type: functional; conditions: NCIM 3174, 72 h, read-out: DIZ
Procedure, shortened: (§5)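 Fungal disc diffusion. 100 µl of suspension at 10⁶ CFU/ml was spread on Sabouraud's dextrose agar. Discs carrying test compound in DMSO were applied, with a DMSO-only disc as negative control. Plates were incubated at 27 °C for 72 h, and the zone of inhibition diameter was measured.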

Pseudomonas aeruginosa [15] = assay: Antimicrobial activity against Pseudomonas aeruginosa NCIM 2200 at 1000 ug/disk after 24 hrs by disk diffusion method; assay type: functional; procedure, shortened: as §2
Aspergillus parasiticus [16] = assay: Antimicrobial activity against Aspergillus parasiticus NCIM 904 after 72 hrs by serial dilution method; assay type: functional; conditions: NCIM 904, 72 h
Procedure, shortened: (§6)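 MIC by broth dilution in Sabouraud's dextrose broth, only for fungi sensitive in disc diffusion. Two-fold serial dilutions of compounds are made in 1 ml broth per tube, range 3.9 to 1000. Inoculated tubes are incubated at 27 °C for 72 h.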

Rhodotorula mucilaginosa [17] = assay: Antimicrobial activity against Rhodotorula rubra NCIM 3174 after 72 hrs by serial dilution method; assay type: functional; conditions: NCIM 3174, 72 h
Procedure, shortened: (§7)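 MIC by broth dilution in Sabouraud's dextrose broth, run only on fungi found sensitive in the disc assay. Twofold serial dilutions were made in 1 ml broth per tube, covering 3.9 to 1000. Inoculated tubes were incubated at 27 °C for 72 h.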

Bacillus subtilis [18] = assay: Antimicrobial activity against Bacillus subtilis NCIM 2063 after 24 hrs by serial dilution method; assay type: functional; conditions: NCIM 2063, 24 h; procedure, shortened: as §4
Aspergillus fumigatus [19] = assay: Antimicrobial activity against Aspergillus fumigatus NCIM 902 at 1000 ug/disk after 72 hrs by disk diffusion method; assay type: functional; conditions: NCIM 902, 72 h, read-out: DIZ; procedure, shortened: as §3
Aspergillus niger [20] = assay: Antimicrobial activity against Aspergillus niger NCIM 1196 at 1000 ug/disk after 72 hrs by disk diffusion method
Aspergillus parasiticus [21] = assay: Antimicrobial activity against Aspergillus parasiticus NCIM 904 at 500 ug/disk after 72 hrs by disk diffusion method; assay type: functional; conditions: NCIM 904, 72 h, read-out: DIZ; procedure, shortened: as §3
Staphylococcus [22] = assay: Antimicrobial activity against Staphylococcus albus NCIM 2178 at 500 ug/disk after 24 hrs by disk diffusion method; assay type: functional; procedure, shortened: as §1
Aspergillus flavus [23] = assay: Antimicrobial activity against Aspergillus flavus NCIM 902 at 500 ug/disk after 72 hrs by disk diffusion method; assay type: functional; conditions: NCIM 902, 72 h, read-out: DIZ; procedure, shortened: as §3
Trichoderma viride [24] = assay: Antimicrobial activity against Trichoderma viride NCIM 1195 at 500 ug/disk after 72 hrs by disk diffusion method; assay type: functional; conditions: NCIM 1195, 72 h, read-out: DIZ; procedure, shortened: as §5
Trichoderma viride [25] = assay: Antimicrobial activity against Trichoderma viride NCIM 1195 after 72 hrs by serial dilution method; assay type: functional; conditions: NCIM 1195, 72 h; procedure, shortened: as §7
Klebsiella aerogenes [26] = assay: Antimicrobial activity against Klebsiella aerogenes NCIM 2239 at 1000 ug/disk after 24 hrs by disk diffusion method; assay type: functional; procedure, shortened: as §2
Bacillus subtilis [27] = assay: Antimicrobial activity against Bacillus subtilis NCIM 2063 at 500 ug/disk after 24 hrs by disk diffusion method; assay type: functional; conditions: NCIM 2063, 24 h, read-out: DIZ; procedure, shortened: as §2
Aspergillus niger [28] = assay: Antimicrobial activity against Aspergillus niger NCIM 1196 at 500 ug/disk after 72 hrs by disk diffusion method
Aspergillus fumigatus [29] = assay: Antimicrobial activity against Aspergillus fumigatus NCIM 902 at 500 ug/disk after 72 hrs by disk diffusion method; assay type: functional; procedure, shortened: as §3
Proteus vulgaris [30] = assay: Antimicrobial activity against Proteus vulgaris NCIM 2027 at 500 ug/disk after 24 hrs by disk diffusion method; assay type: functional; procedure, shortened: as §2
Rhodotorula mucilaginosa [31] = assay: Antimicrobial activity against Rhodotorula rubra NCIM 3174 at 500 ug/disk after 72 hrs by disk diffusion method; assay type: functional; conditions: NCIM 3174, 72 h, read-out: DIZ; procedure, shortened: as §5
Trichoderma viride [32] = assay: Antimicrobial activity against Trichoderma viride NCIM 1195 at 1000 ug/disk after 72 hrs by disk diffusion method; assay type: functional; conditions: NCIM 1195, 72 h, read-out: DIZ; procedure, shortened: as §5
Aspergillus flavus [33] = assay: Antimicrobial activity against Aspergillus flavus NCIM 902 at 1000 ug/disk after 72 hrs by disk diffusion method; assay type: functional; conditions: NCIM 902, 72 h, read-out: DIZ; procedure, shortened: as §3
Salmonella typhimurium [34] = assay: Antimicrobial activity against Salmonella Typhimurium NCIM 2501 at 500 ug/disk after 24 hrs by disk diffusion method; assay type: functional; conditions: Salmonella enterica subsp. enterica serovar Typhimurium; procedure, shortened: as §1
Escherichia coli [35] = assay: Antimicrobial activity against Escherichia coli NCIM 2065 at 500 ug/disk after 24 hrs by disk diffusion method; assay type: functional; conditions: NCIM 2065, 24 h, read-out: DIZ; procedure, shortened: as §2
Lipomyces lipofer [36] = assay: Antimicrobial activity against Lipomyces lipofer NCIM 3252 at 500 ug/disk after 72 hrs by disk diffusion method; assay type: functional; procedure, shortened: as §3
[37] = system: Rhodococcus corynebacterioides; assay: Antimicrobial activity against Corynebacterium rubrum NCIM 2252 at 1000 ug/disk after 24 hrs by disk diffusion method; assay type: functional; conditions: Rhodococcoides corynebacterioides; procedure, shortened: as §2
Penicillium chrysogenum [38] = assay: Antimicrobial activity against Penicillium chrysogenum NCIM 707 at 1000 ug/disk after 72 hrs by disk diffusion method; assay type: functional; procedure, shortened: as §3
Aliivibrio fischeri [39] = assay: Antimicrobial activity against Vibrio fischeri NCIM 2154 at 500 ug/disk after 24 hrs by disk diffusion method; assay type: functional; procedure, shortened: as §1
Penicillium chrysogenum [40] = assay: Antimicrobial activity against Penicillium chrysogenum NCIM 707 at 500 ug/disk after 72 hrs by disk diffusion method; assay type: functional; procedure, shortened: as §3
Aspergillus parasiticus [41] = assay: Antimicrobial activity against Aspergillus parasiticus NCIM 904 at 1000 ug/disk after 72 hrs by disk diffusion method; assay type: functional; conditions: NCIM 904, 72 h, read-out: DIZ; procedure, shortened: as §3
Aspergillus fumigatus [42] = assay: Antimicrobial activity against Aspergillus fumigatus NCIM 902 after 72 hrs by serial dilution method; assay type: functional; conditions: NCIM 902, 72 h; procedure, shortened: as §6
Aspergillus flavus [43] = assay: Antimicrobial activity against Aspergillus flavus NCIM 902 after 72 hrs by serial dilution method; assay type: functional; conditions: NCIM 535, 72 h, in the assay text read “NCIM 535” for “NCIM 902”; procedure, shortened: as §6
Salmonella typhimurium [44] = assay: Antimicrobial activity against Salmonella Typhimurium NCIM 2501 at 1000 ug/disk after 24 hrs by disk diffusion method; assay type: functional; conditions: Salmonella enterica subsp. enterica serovar Typhimurium; procedure, shortened: as §1

MIC (Escherichia coli [10]): 125 µg/mL (≈ 384 µM)
MIC (Bacillus cereus [11]): 125 µg/mL (≈ 384 µM)
MIC (Aspergillus parasiticus [16]): 62.5 µg/mL (≈ 192 µM)
MIC (Rhodotorula mucilaginosa [17]): 31.2 µg/mL (≈ 95.9 µM)
MIC (Bacillus subtilis [18]): 62.5 µg/mL (≈ 192 µM)
MIC (Trichoderma viride [25]): 31.2 µg/mL (≈ 95.9 µM)
MIC (Aspergillus fumigatus [42]): 62.5 µg/mL (≈ 192 µM)
MIC (Aspergillus flavus [43]): 62.5 µg/mL (≈ 192 µM)
SMILES: O=C1CCCC2=C1C(c1ccccc1)c1ccc3ccccc3c1N2 (centres undefined)
diameter of the inhibition zone (DIZ) (Pseudomonas aeruginosa [1]): inactive
zone of inhibition at 1000 µg/disc (Bacillus subtilis [2]): 10 mm
diameter of the inhibition zone (DIZ) (Proteus vulgaris [3]): inactive
diameter of the inhibition zone (DIZ) (Lipomyces lipofer [4]): inactive
zone of inhibition at 1000 µg/disc (Bacillus cereus [5]): 9 mm
zone of inhibition at 1000 µg/disc (Escherichia coli [6]): 9 mm
diameter of the inhibition zone (DIZ) (Aliivibrio fischeri [7]): inactive
zone of inhibition at 500 µg/disc (Bacillus cereus [8]): 8 mm
diameter of the inhibition zone (DIZ) (Staphylococcus [9]): inactive
diameter of the inhibition zone (DIZ) (Klebsiella aerogenes [12]): inactive
diameter of the inhibition zone (DIZ) [13]: inactive
zone of inhibition at 1000 µg/disc (Rhodotorula mucilaginosa [14]): 12 mm
diameter of the inhibition zone (DIZ) (Pseudomonas aeruginosa [15]): inactive
zone of inhibition at 1000 µg/disc (Aspergillus fumigatus [19]): 11 mm
diameter of the inhibition zone (DIZ) (Aspergillus niger [20]): inactive
zone of inhibition at 500 µg/disc (Aspergillus parasiticus [21]): 7 mm
diameter of the inhibition zone (DIZ) (Staphylococcus [22]): inactive
zone of inhibition at 500 µg/disc (Aspergillus flavus [23]): 9 mm
zone of inhibition at 500 µg/disc (Trichoderma viride [24]): 11 mm
diameter of the inhibition zone (DIZ) (Klebsiella aerogenes [26]): inactive
zone of inhibition at 500 µg/disc (Bacillus subtilis [27]): 8 mm
diameter of the inhibition zone (DIZ) (Aspergillus niger [28]): inactive
diameter of the inhibition zone (DIZ) (Aspergillus fumigatus [29]): inactive
diameter of the inhibition zone (DIZ) (Proteus vulgaris [30]): inactive
zone of inhibition at 500 µg/disc (Rhodotorula mucilaginosa [31]): 8 mm
zone of inhibition at 1000 µg/disc (Trichoderma viride [32]): 12 mm
zone of inhibition at 1000 µg/disc (Aspergillus flavus [33]): 10 mm
diameter of the inhibition zone (DIZ) (Salmonella typhimurium [34]): inactive
zone of inhibition at 500 µg/disc (Escherichia coli [35]): 8 mm
diameter of the inhibition zone (DIZ) (Lipomyces lipofer [36]): inactive
diameter of the inhibition zone (DIZ) [37]: inactive
diameter of the inhibition zone (DIZ) (Penicillium chrysogenum [38]): inactive
diameter of the inhibition zone (DIZ) (Aliivibrio fischeri [39]): inactive
diameter of the inhibition zone (DIZ) (Penicillium chrysogenum [40]): inactive
zone of inhibition at 1000 µg/disc (Aspergillus parasiticus [41]): 9 mm
diameter of the inhibition zone (DIZ) (Salmonella typhimurium [44]): inactive

— ChEMBL document CHEMBL1138564, “Microwave-induced synthesis and anti-microbial activities of 7,10,11,12-tetrahydrobenzo[c]acridin-8(9H)-one derivatives” (2009)
